# Results published in ChEMBL document CHEMBL1121965, “Nonsteroidal estrogens: synthesis and estrogen receptor binding affinity of derivatives of (3R*,4S*)-3,4-bis(4-hydroxyphenyl)hexane (hexestrol) and (2R*,3S*)-2,3-bis(4-hydroxyphenyl)pentane (norhexestrol) functionalized on the side chain” (J Med Chem, 1982).
# Target: Estrogen receptor (Ovis aries) (UniProt P49885+Q9TU15)
# Assay: The ratio of association constant for estrogen receptor using [3H]estradiol as a tracer, relative to estradiol
# Assay type: protein assay
# Method in brief: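 Competitive binding: lamb uterine cytosol supplied estrogen receptor, [3H]estradiol served as tracer, and free tracer was removed from bound by charcoal-dextran adsorption. Relative association constants were expressed against estradiol set at 100.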
row,RAC,SMILES
1,15,CCC(c1ccc(O)cc1)C(CCO)c1ccc(O)cc1 (centres undefined)
2,0.09,CC[C@H](c1ccc(O)cc1)[C@@H](CC(N)=O)c1ccc(O)cc1
3,127,CC[C@H](c1ccc(O)cc1)[C@@H](CI)c1ccc(O)cc1
4,129,CC[C@H](c1ccc(O)cc1)[C@@H](CF)c1ccc(O)cc1
5,8.9,CC[C@H](c1ccc(O)cc1)[C@@H](CO)c1ccc(O)cc1
6,300,CC[C@H](c1ccc(O)cc1)[C@@H](CC)c1ccc(O)cc1
7,150,CC[C@H](c1ccc(O)cc1)[C@@H](CBr)c1ccc(O)cc1

# Second part, the compound before the results:
row,SMILES,RAC
1,CC[C@H](c1ccc(O)cc1)[C@@H](CC(=O)OC)c1ccc(O)cc1,19
2,CCC(c1ccc(O)cc1)C(CCI)c1ccc(O)cc1 (centres undefined),60
3,CC[C@H](c1ccc(O)cc1)[C@@H](C)c1ccc(O)cc1,137
4,CCCCCNC(=O)[C@@H](c1ccc(O)cc1)[C@H](CC)c1ccc(O)cc1,0.29
5,CCCCCNC(=O)C[C@@H](c1ccc(O)cc1)[C@H](CC)c1ccc(O)cc1,0.15
6,CC[C@H](c1ccc(O)cc1)[C@@H](CC(C)=O)c1ccc(O)cc1,21
7,CC[C@H](c1ccc(O)cc1)[C@@H](CC(=O)C[N+]#N)c1ccc(O)cc1,2.8
8,CCCCCOC(=O)CC(c1ccc(O)cc1)C(CC)c1ccc(O)cc1 (centres undefined),3.8
9,CC[C@H](c1ccc(O)cc1)[C@@H](C(N)=O)c1ccc(O)cc1,0.2
10,CC[C@H](c1ccc(O)cc1)[C@@H](C(C)=O)c1ccc(O)cc1,58
11,CC[C@H](c1ccc(O)cc1)[C@@H](C(=O)C[N+]#N)c1ccc(O)cc1,10.9
12,CCC(c1ccc(O)cc1)C(C(=O)OC)c1ccc(O)cc1 (centres undefined),70
13,CCCCCOC(=O)C(c1ccc(O)cc1)C(CC)c1ccc(O)cc1 (centres undefined),61
14,CCCCC(=O)[C@@H](c1ccc(O)cc1)[C@H](CC)c1ccc(O)cc1,81
15,CCC(c1ccc(O)cc1)C(CCBr)c1ccc(O)cc1 (centres undefined),71
16,CCCCC(=O)C[C@@H](c1ccc(O)cc1)[C@H](CC)c1ccc(O)cc1,9.4
17,CCC(c1ccc(O)cc1)C(CCF)c1ccc(O)cc1 (centres undefined),129
